Square brackets hold non-standard residues; d marks the D form. Peptide text beside a SMILES is read from it. Phe(ol) = N[C@H](CO)Cc1ccccc1; Ahp = NCCCCCCC(=O)O; Ahx = NCCCCCC(=O)O; Ava = NCCCCC(=O)O; GABA = NCCCC(=O)O
What was measured:
Prothrombin [1] = biological target: T1, Prothrombin (Homo sapiens, UniProt P00734); test: In vitro activity against thrombin with 10 uM substrate s-2238 (D-Phe-Pip-Arg-pNA)
Coagulation factor X = Coagulation factor X (Homo sapiens, UniProt P00742); test: In vitro activity against Factor Xa was determined
Chain of Coagulation factor X (P00742 41-179 limits assumed): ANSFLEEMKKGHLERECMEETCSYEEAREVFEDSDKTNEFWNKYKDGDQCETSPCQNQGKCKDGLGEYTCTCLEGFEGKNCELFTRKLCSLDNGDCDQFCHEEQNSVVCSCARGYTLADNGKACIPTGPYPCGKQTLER
Chain of Coagulation factor X (P00742 235-488 limits assumed): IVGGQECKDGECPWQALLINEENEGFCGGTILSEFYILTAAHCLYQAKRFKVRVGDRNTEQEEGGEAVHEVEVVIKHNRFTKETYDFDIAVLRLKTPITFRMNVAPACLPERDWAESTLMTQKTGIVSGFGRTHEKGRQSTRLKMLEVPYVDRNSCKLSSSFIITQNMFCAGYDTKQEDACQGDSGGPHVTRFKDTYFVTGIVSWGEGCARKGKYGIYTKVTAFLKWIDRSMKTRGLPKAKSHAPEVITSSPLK

Plasminogen [2] = biological target: T2, Plasminogen (Homo sapiens, UniProt P00747); test: In vitro activity against plasmin was determined
T2 sequence (P00747 97-580 limits assumed): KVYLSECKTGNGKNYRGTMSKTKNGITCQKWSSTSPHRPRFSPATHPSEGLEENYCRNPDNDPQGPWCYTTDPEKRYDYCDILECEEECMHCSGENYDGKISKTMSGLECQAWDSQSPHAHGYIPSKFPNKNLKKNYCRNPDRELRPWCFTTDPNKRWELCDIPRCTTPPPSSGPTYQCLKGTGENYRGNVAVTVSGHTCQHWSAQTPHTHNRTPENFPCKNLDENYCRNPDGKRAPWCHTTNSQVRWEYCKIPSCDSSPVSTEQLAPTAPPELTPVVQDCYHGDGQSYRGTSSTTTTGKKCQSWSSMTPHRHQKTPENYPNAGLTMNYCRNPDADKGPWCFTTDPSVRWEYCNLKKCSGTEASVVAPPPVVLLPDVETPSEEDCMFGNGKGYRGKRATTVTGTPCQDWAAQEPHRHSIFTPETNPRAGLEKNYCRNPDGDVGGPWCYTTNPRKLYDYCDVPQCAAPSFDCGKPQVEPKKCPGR
T2 sequence (P00747 581-810 limits assumed): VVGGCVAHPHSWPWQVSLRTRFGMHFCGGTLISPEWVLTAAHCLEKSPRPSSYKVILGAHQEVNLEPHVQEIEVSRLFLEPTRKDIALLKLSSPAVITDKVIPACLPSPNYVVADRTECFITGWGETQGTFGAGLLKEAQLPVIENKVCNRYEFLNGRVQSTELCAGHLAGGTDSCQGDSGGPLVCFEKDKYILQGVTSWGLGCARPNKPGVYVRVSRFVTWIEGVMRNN

Prothrombin [3] = biological target: T1, Prothrombin; test: In vitro activity against thrombin was determined, using a 10 uM substrate s-2238 (D-Phe-Pip-Arg-pNA); 20-30
Summary of the method: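 Human α-thrombin (0.1 unit/mL) preincubated with inhibitor for 3 min at room temperature in pH 7.4 buffer (30 mM HEPES, 145 mM NaCl, 5 mM KCl, 1 mg/mL PEG-8000). […] Absorbance change at 405 nm followed kinetically. Values are means of at least triplicate determinations.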

Plasminogen [4] = biological target: T2, Plasminogen; test: In vitro activity against […] was determined
Prothrombin [5] = biological target: T1, Prothrombin; test: In vitro activity against thrombin was determined
Serine protease 1 = Serine protease 1 (Homo sapiens, UniProt P07477); test: In vitro activity against trypsin was determined
Chain of Serine protease 1 (P07477 whole entry): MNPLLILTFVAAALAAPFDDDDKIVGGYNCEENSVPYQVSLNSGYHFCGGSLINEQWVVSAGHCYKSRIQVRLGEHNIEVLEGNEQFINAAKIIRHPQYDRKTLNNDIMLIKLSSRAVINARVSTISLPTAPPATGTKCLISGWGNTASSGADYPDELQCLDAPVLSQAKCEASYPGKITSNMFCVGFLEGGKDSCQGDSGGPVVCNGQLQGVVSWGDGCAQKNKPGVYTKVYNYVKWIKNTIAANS

| SMILES | IC50 (Prothrombin [1]) | other results |
| --- | --- | --- |
| CC(C)C[C@H](NC(=O)[C@H](Cc1ccccc1)NC(=O)CCCCN)C(=O)N[C@H](CO)Cc1ccccc1 (H-[Ava]FL[Phe(ol)]) | 100 µM |  |
| COC(=O)[C@H](Cc1ccccc1)NC(=O)[C@H](CC(C)C)NC(=O)[C@H](Cc1ccccc1)NC(=O)CCCCCN (H-[Ahx]FLF-OMe) | 80 µM |  |
| COC(=O)[C@H](Cc1ccccc1)NC(=O)[C@H](CC(C)C)NC(=O)[C@H](Cc1ccccc1)NC(=O)CCCNC(=N)N | 1.41 µM |  |
| CC(C)C[C@H](NC(=O)[C@H](Cc1ccccc1)NC(=O)CCCN=C(N)N)C(=O)N[C@@H](CC1CCCCC1)[C@@H](O)c1nccs1 |  | IC50 (Coagulation factor X): 6 µM; IC50 (Plasminogen [2]): 143 µM |
| COC(=O)C(O)[C@H](CCCCN)NC(=O)[C@@H]1CCCN1C(=O)[C@H](N)Cc1ccccc1 (some centres undefined) |  | IC50 (Prothrombin [3]): 30 µM |
| COC(=O)[C@H](Cc1ccccc1)NC(=O)[C@H](CC(C)C)NC(=O)[C@H](Cc1ccccc1)NC(=O)CCCN (H-[GABA]FLF-OMe) | > 300 µM |  |
| COC(=O)[C@H](Cc1ccccc1)NC(=O)[C@H](CC(C)C)NC(=O)[C@H](Cc1ccccc1)NC(=O)CCCCNC(=N)N | 154 µM |  |
| CN[C@H](Cc1ccccc1)C(=O)N1CCC[C@H]1C(=O)N[C@H](C=O)CCCN=C(N)N |  | IC50 (Coagulation factor X): 4 µM; IC50 (Plasminogen [4]): 0.23 µM; IC50 (Prothrombin [5]): 0.008 µM; IC50 (Serine protease 1): 0.008 µM |

Second part, led by results:

| IC50 (Prothrombin [1]) | SMILES | other results |
| --- | --- | --- |
| > 333 µM | COC(=O)[C@H](Cc1ccccc1)NC(=O)[C@H](CC(C)C)NC(=O)[C@@H](N)Cc1ccccc1 (H-Phe-Leu-Phe-OMe) |  |
| 330 µM | COC(=O)[C@H](Cc1ccccc1)NC(=O)[C@H](CC(C)C)NC(=O)[C@H](Cc1ccccc1)NC(=O)CCCCCCN (H-[Ahp]FLF-OMe) |  |
| > 200 µM | COC(=O)[C@H](Cc1ccccc1)NC(=O)[C@H](CC(C)C)NC(=O)[C@H](Cc1ccccc1)NC(=O)CCCCCNC(=N)N |  |
| 7.5 µM | CC(C)C[C@H](NC(=O)[C@H](Cc1ccccc1)NC(=O)CCCCCN)C(=O)N[C@@H](CC1CCCCC1)[C@@H](O)c1nccs1 |  |
| > 530 µM | CC(C)C[C@H](NC(=O)[C@@H](N)Cc1ccccc1)C(=O)N[C@@H](CC1CCCCC1)[C@@H](O)c1nccs1 |  |
| 17.6 µM | COC(=O)C(O)[C@H](CCCCN)NC(=O)[C@@H]1CCCN1C(=O)[C@@H](Cc1ccccc1)NC(=O)CCCCCN (some centres undefined) |  |
| 57.1 µM | COC(=O)[C@H](Cc1ccccc1)NC(=O)[C@H](CC(C)C)NC(=O)[C@H](Cc1ccccc1)NC(=O)CCCCN (H-[Ava]FLF-OMe) |  |
